The source made the active and inactive calls. The calls are words filed in the database; no cut-off is given here.
Experiments:
OVCAR-4 = test: Cytotoxicity against human OVCAR-4 assessed as growth inhibition at 10 uM by NCI protocol relative to control; assay type: functional; conditions: read-out: GI
Procedure, shortened: (§1)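 Run by NCI as a single-dose screen at 10 μM across the sixty-cell-line panel, which covers nine human tumour tissue types. The read-out is percent growth inhibition of treated cells relative to untreated cells.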

OVCAR-3 = test: Cytotoxicity against human OVCAR-3 assessed as growth inhibition at 10 uM by NCI protocol relative to control; assay type: functional; conditions: read-out: GI; procedure, shortened: as §1
NCI-H322M = test: Cytotoxicity against human NCI-H322M assessed as growth inhibition at 10 uM by NCI protocol relative to control; assay type: functional; conditions: read-out: GI; procedure, shortened: as §1
MDA-MB-231 = test: Cytotoxicity against human MDA-MB-231 assessed as growth inhibition at 10 uM by NCI protocol relative to control; assay type: functional; conditions: read-out: GI; procedure, shortened: as §1
ACHN = test: Cytotoxicity against human ACHN assessed as growth inhibition at 10 uM by NCI protocol relative to control; assay type: functional; conditions: read-out: GI; procedure, shortened: as §1
HCT-15 = test: Cytotoxicity against human HCT-15 assessed as growth inhibition at 10 uM by NCI protocol relative to control; assay type: functional; conditions: read-out: GI; procedure, shortened: as §1
MCF7 = test: Cytotoxicity against human MCF7 assessed as growth inhibition at 10 uM by NCI protocol relative to control; assay type: functional; conditions: read-out: GI; procedure, shortened: as §1
OVCAR-5 = test: Cytotoxicity against human OVCAR-5 assessed as growth inhibition at 10 uM by NCI protocol relative to control; assay type: functional, cell-based; procedure, shortened: as §1
M14 = test: Cytotoxicity against human M14 assessed as growth inhibition at 10 uM by NCI protocol relative to control; assay type: functional; conditions: read-out: GI; procedure, shortened: as §1
A498 = test: Cytotoxicity against human A498 assessed as growth inhibition at 10 uM by NCI protocol relative to control; assay type: functional; conditions: read-out: GI; procedure, shortened: as §1
PC-3 = test: Cytotoxicity against human PC3 assessed as growth inhibition at 10 uM by NCI protocol relative to control; assay type: functional; conditions: read-out: GI; procedure, shortened: as §1
CAKI-1 = test: Cytotoxicity against human Caki1 assessed as growth inhibition at 10 uM by NCI protocol relative to control; assay type: functional; conditions: read-out: GI; procedure, shortened: as §1
HOP-62 = test: Cytotoxicity against human HOP-62 assessed as growth inhibition at 10 uM by NCI protocol relative to control; assay type: functional; conditions: read-out: GI; procedure, shortened: as §1
SNB-19 = test: Cytotoxicity against human SNB-19 assessed as growth inhibition at 10 uM by NCI protocol relative to control; assay type: functional; conditions: read-out: GI
Procedure, shortened: (§2)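 Run by the NCI under its standard protocol: one dose of 10 μM against a sixty-line panel from nine human tumour tissues. Result given as percent growth inhibition of treated cells relative to untreated cells.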

UACC-62 = test: Cytotoxicity against human UACC-62 assessed as growth inhibition at 10 uM by NCI protocol relative to control; assay type: functional; conditions: read-out: GI; procedure, shortened: as §2
NCI-H460 = test: Cytotoxicity against human NCI-H460 assessed as growth inhibition at 10 uM by NCI protocol relative to control; assay type: functional; conditions: read-out: GI; procedure, shortened: as §1
OVCAR-8 = test: Cytotoxicity against human OVCAR-8 assessed as growth inhibition at 10 uM by NCI protocol relative to control; assay type: functional; conditions: read-out: GI; procedure, shortened: as §1
SF-268 = test: Cytotoxicity against human SF-268 assessed as growth inhibition at 10 uM by NCI protocol relative to control; assay type: functional; conditions: read-out: GI; procedure, shortened: as §1
K562 = test: Cytotoxicity against human K-562 assessed as growth inhibition at 10 uM by NCI protocol relative to control; assay type: functional; conditions: read-out: GI; procedure, shortened: as §1
HL-60 = test: Cytotoxicity against human HL60 assessed as growth inhibition at 10 uM by NCI protocol relative to control; assay type: functional; conditions: read-out: GI; procedure, shortened: as §1
SR = test: Cytotoxicity against human SR assessed as growth inhibition at 10 uM by NCI protocol relative to control; assay type: functional; conditions: read-out: GI; procedure, shortened: as §2
NCI-H226 = test: Cytotoxicity against human NCI-H226 assessed as growth inhibition at 10 uM by NCI protocol relative to control; assay type: functional; conditions: read-out: GI; procedure, shortened: as §1
HCT-116 = test: Cytotoxicity against human HCT-116 assessed as growth inhibition at 10 uM by NCI protocol relative to control; assay type: functional; conditions: read-out: GI; procedure, shortened: as §1
EKVX = test: Cytotoxicity against human EKVX assessed as growth inhibition at 10 uM by NCI protocol relative to control; assay type: functional; conditions: read-out: GI; procedure, shortened: as §1
LOX IMVI = test: Cytotoxicity against human LOX IMVI assessed as growth inhibition at 10 uM by NCI protocol relative to control; assay type: functional; conditions: read-out: GI; procedure, shortened: as §1
CCRF-CEM = test: Cytotoxicity against human CCRF-CEM assessed as growth inhibition at 10 uM by NCI protocol relative to control; assay type: functional; conditions: read-out: GI; procedure, shortened: as §1
BT-549 = test: Cytotoxicity against human BT-549 assessed as growth inhibition at 10 uM by NCI protocol relative to control; assay type: functional; conditions: read-out: GI; procedure, shortened: as §1
MDA-MB-435 = test: Cytotoxicity against human MDA-MB-435 assessed as growth inhibition at 10 uM by NCI protocol relative to control; assay type: functional, cell-based; procedure, shortened: as §1
SF-295 = test: Cytotoxicity against human SF-295 assessed as growth inhibition at 10 uM by NCI protocol relative to control; assay type: functional; conditions: read-out: GI; procedure, shortened: as §1
MDA-MB-468 = test: Cytotoxicity against human MDA-MB-468 assessed as growth inhibition at 10 uM by NCI protocol relative to control; assay type: functional; conditions: read-out: GI; procedure, shortened: as §1
NCI-H23 = test: Cytotoxicity against human NCI-H23 assessed as growth inhibition at 10 uM by NCI protocol relative to control; assay type: functional; conditions: read-out: GI; procedure, shortened: as §1
T47D [1] = test: Cytotoxicity against human T47D cells assessed as reduction in cell viability after 3 hrs by MTT assay
T47D [2] = test: Cytotoxicity against human T-47D assessed as growth inhibition at 10 uM by NCI protocol relative to control; assay type: functional; conditions: read-out: GI; procedure, shortened: as §2
A549 = test: Cytotoxicity against human A549 assessed as growth inhibition at 10 uM by NCI protocol relative to control; assay type: functional; conditions: read-out: GI; procedure, shortened: as §1
IGROV-1 = test: Cytotoxicity against human IGROVI assessed as growth inhibition at 10 uM by NCI protocol relative to control; assay type: functional; conditions: read-out: GI; procedure, shortened: as §1
UO-31 = test: Cytotoxicity against human UO31 assessed as growth inhibition at 10 uM by NCI protocol relative to control; assay type: functional; conditions: read-out: GI; procedure, shortened: as §2
MOLT-4 = test: Cytotoxicity against human MOLT-4 assessed as growth inhibition at 10 uM by NCI protocol relative to control; assay type: functional; conditions: read-out: GI; procedure, shortened: as §1
NCI-H522 = test: Cytotoxicity against human NCI-H522 assessed as growth inhibition at 10 uM by NCI protocol relative to control; assay type: functional; conditions: read-out: GI; procedure, shortened: as §1
UACC-257 = test: Cytotoxicity against human UACC-257 assessed as growth inhibition at 10 uM by NCI protocol relative to control; assay type: functional; conditions: read-out: GI; procedure, shortened: as §2
SK-MEL-5 = test: Cytotoxicity against human SK-MEL-5 assessed as growth inhibition at 10 uM by NCI protocol relative to control; assay type: functional; conditions: read-out: GI; procedure, shortened: as §1
SN12C = test: Cytotoxicity against human SN12C assessed as growth inhibition at 10 uM by NCI protocol relative to control; assay type: functional; conditions: read-out: GI; procedure, shortened: as §2
RPMI-8226 = test: Cytotoxicity against human RPMI-8226 assessed as growth inhibition at 10 uM by NCI protocol relative to control; assay type: functional; procedure, shortened: as §1

SMILES: COc1ccc(-c2csc(NC(=O)CN3CCN(c4cc(=O)n(-c5ccccc5)c5ccccc45)CC3)n2)cc1
- inhibition of growth at 10 µM (OVCAR-4): 70.4%
- inhibition of growth at 10 µM (OVCAR-3): 17.1%
- inhibition of growth at 10 µM (NCI-H322M): 12.6%
- inhibition of growth at 10 µM (MDA-MB-231): 22.4%
- inhibition of growth at 10 µM (ACHN): 19%
- inhibition of growth at 10 µM (HCT-15): 18%
- inhibition of growth at 10 µM (MCF7): 26%
- growth inhibition (GI) (OVCAR-5): inactive
- inhibition of growth at 10 µM (M14): 16.1%
- inhibition of growth at 10 µM (A498): 13%
- inhibition of growth at 10 µM (PC-3): 27.5%
- inhibition of growth at 10 µM (CAKI-1): 16.1%
- inhibition of growth at 10 µM (HOP-62): 12.4%
- inhibition of growth at 10 µM (SNB-19): 24.2%
- inhibition of growth at 10 µM (UACC-62): 31.1%
- inhibition of growth at 10 µM (NCI-H460): 15.9%
- inhibition of growth at 10 µM (OVCAR-8): 15.5%
- inhibition of growth at 10 µM (SF-268): 12.4%
- inhibition of growth at 10 µM (K562): 56.4%
- inhibition of growth at 10 µM (HL-60): 30.2%
- inhibition of growth at 10 µM (SR): 11.2%
- inhibition of growth at 10 µM (NCI-H226): 18.7%
- inhibition of growth at 10 µM (HCT-116): 28.9%
- inhibition of growth at 10 µM (EKVX): 35.2%
- inhibition of growth at 10 µM (LOX IMVI): 15%
- inhibition of growth at 10 µM (CCRF-CEM): 24.9%
- inhibition of growth at 10 µM (BT-549): 19.9%
- growth inhibition (GI) (MDA-MB-435): inactive
- inhibition of growth at 10 µM (SF-295): 22.9%
- inhibition of growth at 10 µM (MDA-MB-468): 55.3%
- inhibition of growth at 10 µM (NCI-H23): 35.7%
- IC50 (T47D [1]): 8.11 µM
- inhibition of growth at 10 µM (T47D [2]): 60%
- inhibition of growth at 10 µM (A549): 19.7%
- inhibition of growth at 10 µM (IGROV-1): 21.5%
- inhibition of growth at 10 µM (UO-31): 27.9%
- inhibition of growth at 10 µM (MOLT-4): 53.1%
- inhibition of growth at 10 µM (NCI-H522): 30.4%
- inhibition of growth at 10 µM (UACC-257): 27.8%
- inhibition of growth at 10 µM (SK-MEL-5): 53%
- inhibition of growth at 10 µM (SN12C): 16%
- growth inhibition (GI) (RPMI-8226): inactive

Reference: ChEMBL document CHEMBL4819122, “Novel 4-(piperazin-1-yl)quinolin-2(1H)-one bearing thiazoles with antiproliferative activity through VEGFR-2-TK inhibition” (Bioorg Med Chem, 2021)
